NTR1 agonist: agonists of human NTR1, primary screen, imaging, U2OS cells, beta-arrestin-GFP, high content; Neurotensin receptor type 1 (Homo sapiens), P30989; NTR1-U2OS beta-arrestin-GFP spot imaging, agonist mode; activation, % at 20 µM; actives 0.17% (n = 330,000); AID 493036, 2011;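 active = activation at or above 40% of the spot to cytoplasm intensity ratio, with at least 20 cells analyzed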
Target sequence (P30989 whole entry, looked up): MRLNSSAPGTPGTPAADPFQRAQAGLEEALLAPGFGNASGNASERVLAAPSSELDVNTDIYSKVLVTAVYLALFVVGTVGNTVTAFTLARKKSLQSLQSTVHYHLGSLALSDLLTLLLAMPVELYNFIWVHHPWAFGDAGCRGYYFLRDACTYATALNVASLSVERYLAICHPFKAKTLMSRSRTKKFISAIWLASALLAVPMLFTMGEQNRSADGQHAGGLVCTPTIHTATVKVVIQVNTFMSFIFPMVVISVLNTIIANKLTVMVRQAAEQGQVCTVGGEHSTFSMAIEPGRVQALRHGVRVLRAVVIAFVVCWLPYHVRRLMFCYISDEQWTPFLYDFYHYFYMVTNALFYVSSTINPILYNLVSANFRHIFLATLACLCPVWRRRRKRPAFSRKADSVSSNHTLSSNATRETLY
aDG glyco act: activators of alpha-DG glycosylation, primary screen, uHTS, Pro5-aDG cells, AlphaScreen; alpha-DG glycosylation AlphaScreen (IIH6); 0% Pro5, 100% B10-LARGE cell signal; activation, % at 10 µM; actives 0.22% (n = 360,000); AID 624168, 2012;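 active = activation of at least 8% versus controls, or a plate z-score of at least 8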;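 note: Pro5 are CHO cells carrying HIG-tagged alpha-DG that lacks glycosylation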
Tb MetRS inh: T. brucei MetRS inhibitors, primary screen, biochemical, luminescence; methionyl-tRNA synthetase (Trypanosoma brucei brucei); purified T. brucei MetRS, ATP depletion, Kinase-Glo luminescence; inhibition, % at 11.9 µM; actives 0.4% (n = 360,000);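 active = inhibition above a per-plate cutoff of the control wells' mean inhibition plus 3 SD, cut at about 5.5% in these data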
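Test system – parasite MetRS enzyme · Reagent – substrates ATP, L-methionine and bulk Escherichia coli tRNA · Doses – 11.9 µM compound single dose, 0.9% DMSO · Times – 15 min enzyme-compound preincubation, 2 h reaction, 10 min detection, 25 °C · Signal – Kinase-Glo luminescence, ATP depletion format · Controls – DMSO-only wells as low control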
TAG inh: inhibitors of triacylglycerol accumulation, primary screen, cell-based, uHTS, fluorescence, H9c2. inhibition, % at 12.5 µM. AID 651582, 2012. H9c2 cells, Nile Red lipid (TAG) fluorescence; cells loaded with 200 µM oleic acid. actives 0.66% (n = 230,000);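 active = pattern-corrected inhibition of lipid staining of at least 50% with the nuclear-stain viability signal not falling by more than 50%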
MC4R antagonist: MC4R antagonists of cAMP signaling, primary screen, cell-based, TR-FRET, antagonist arm of biased-ligand search; actives 0.48% (n = 360,000); AID 540295, 2011; MC4R-expressing cells, MTII-stimulated cAMP, LANCE TR-FRET; inhibition, % at 6.5 µM; Melanocortin receptor 4 (Homo sapiens), P32245;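 active = inhibition above its plate's cutoff, the mean of tested wells on that plate plus 3 SD, cut at about 29% in these data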
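System: U2OS-MC4R stable cell line; Technique: Eu-cAMP/anti-cAMP TR-FRET, emission 671 nm; Repeats: single well per compound; Also added: Melanotan II; Dosing: one concentration, 6.5 µM nominal; Schedule: 30-min compound, 1-h challenge, 1-h detection, room temperature.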
MC4R barr agon: MC4R agonists recruiting beta-arrestin, primary screen, cell-based, luminescence, agonist arm of biased-ligand search | activation, % at 8.9 µM | U2OS MC4R beta-arrestin complementation; percent of melanotan II response, DMSO zero | AID 540308, 2011 | actives 0.98% (n = 360,000) | Melanocortin receptor 4 (Homo sapiens), P32245;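 active = activation above a per-plate cutoff, the mean activation of sample wells on that plate plus 3 SD, cut at about 8% in these data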
aDG conf: alpha-DG glycosylation enhancers, retest, confirmation, single concentration, Pro5-aDG cells; activation, % at 10 µM (by protocol); shares compounds with aDG glyco act; actives 17% (n = 600); IIH6 AlphaLISA; scaled to LARGE-overexpressing B10 cells as 100%;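 active = activation of at least 7% in one or more replicates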;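 note: cells exposed to compound for two days before detection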
Tb MetRS conf: T. brucei MetRS inhibitors, confirmation, biochemical, luminescence. shares compounds with Tb MetRS inh. T. brucei MetRS enzyme, luminescence (ATP depletion). inhibition, % at 11.9 µM. actives 93% (n = 1,400); in the data active = inhibition above about 7%
Jurkat cytotox: Jurkat T cell cytotoxicity, cytotoxicity control for T. brucei MetRS inhibitor project, luminescence, high throughput. Jurkat cells viability, ATP luminescence. shares compounds with Tb MetRS inh. AID 624413, 2012. inhibition, % at 8.3 µM. actives 12% (n = 1,400); in the data active = inhibition above about 15%
Tb MetRS inh FP: T. brucei MetRS inhibitors, orthogonal assay for T. brucei MetRS inhibitor project, biochemical, fluorescence polarization. shares compounds with Tb MetRS inh. purified T. brucei MetRS. actives 44% (n = 1,400). inhibition, % at 11.9 µM; in the data active = inhibition above about 17%
H9c2 TAG conf: triacylglycerol accumulation inhibitors, retest, confirmation, cell-based, single concentration, Nile Red fluorescence, H9c2. AID 651629, 2012. H9c2 lipid accumulation; cells loaded with 200 µM oleic acid. shares compounds with TAG inh. inhibition, % at 12.5 µM. actives 71% (n = 990);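 active = mean inhibition across replicates of 40% or more; inactive = mean inhibition below 40%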
Hits are given with their value; – = inactive; · = no result given. This is a sample that favours compounds with a hit; in the whole collection about 2.4% have one here.

SMILES	NTR1 agonist	aDG glyco act	Tb MetRS inh	TAG inh	MC4R antagonist	MC4R barr agon	Tb MetRS conf	Jurkat cytotox	Tb MetRS inh FP	others
COc1ccc(CN2Cc3cc(-c4ccc(OC)cc4)ccc3-n3nncc3C2)cc1	·	–	–	·	·	·	·	·	·
c1ccc2c(c1)CNCc1cnnn1-2	·	–	–	–	–	–	·	·	·
CN1CCN(c2nc([N+](=O)[O-])nn2C)CC1	–	25	–	–	–	–	·	·	·	aDG conf=–
Clc1ccc(COC(Cn2ccnc2)c2ccc(Cl)cc2Cl)c(Cl)c1 (stereo unspecified)	–	–	42	–	–	–	58	–	46
CCN1CCN(c2nc([N+](=O)[O-])nn2C)CC1	–	–	–	–	–	–	·	·	·
CCCC(C)C1(CC)C(=O)NC(=Nc2ccccc2)NC1=O (stereo unspecified)	–	–	8.7	–	–	–	18	–	–
N#Cc1cc2c(nc1SCC(=O)Nc1ccc(Cl)cc1)C1CCN2CC1	–	–	9.2	·	–	–	15	20	–
O=C1NCN(c2ccccc2)C12CCN(C(c1cc3ccccc3o1)c1nnnn1C1CCCCC1)CC2 (stereo unspecified)	·	8.4	–	·	·	·	·	·	·	aDG conf=–
CCn1nc(/C=C/c2ccccc2)nc2c(=O)n(C)c(=O)nc1-2	–	–	18	·	–	–	36	57	–
CN(C)c1ccc(NC(=O)CN2C(=O)CN=C(c3ccccc3)c3cc(Cl)ccc32)cc1	–	–	–	–	–	–	·	·	·
CCC(=NCCc1c[nH]c2ccccc12)c1c(O)n(C)c(=O)n(C)c1=O	–	5.0	–	·	–	–	·	·	·	aDG conf=–
COC(=O)C1=C(c2ccc(-c3ccccc3)c(F)c2)C[C@@H]2CC[C@H]1N2C(=O)NCCCOC(C)C	–	–	–	–	–	–	·	·	·
COC(=O)C1=C(c2cc3ccccc3s2)C[C@@H]2CC[C@H]1N2C(=O)N1CCOCC1	–	–	–	52	–	–	·	·	·	H9c2 TAG conf=45
Cc1nccc2c1[nH]c1ccc(Br)cc12	–	–	9.0	·	–	–	17	–	–
CCOC(=O)c1cccc(C2=C(CNC(=O)c3ccc([N+](=O)[O-])cc3)[C@H]3CC[C@@H](C2)N3Cc2ccccc2)c1	·	–	–	–	–	–	·	·	·
COc1ccc2c(c1)[nH]c1c(C)nccc12	–	–	–	–	–	–	·	·	·
CCCC1(CCC)C(=O)NC(=Nc2ccccc2)NC1=O	–	–	12	·	–	–	19	–	–
CCOC(=O)c1c(NC(=O)c2c(N)n(CCCOC)c3nc4ccccc4nc23)sc2c1CCCC2	–	–	–	·	–	–	·	·	·
NC(=O)OCCSc1nnc(-c2cccc(C(N)=S)c2)o1	–	–	16	·	–	–	10	–	–
O=C1NC(=O)C(=Cc2ccc(N3CCN(C(=O)c4ccccc4)CC3)c([N+](=O)[O-])c2)C(=O)N1	–	–	13	·	–	–	18	–	–
CCCC(C)C1(CC)C(=O)NC(=Nc2ccc(F)cc2)NC1=O (stereo unspecified)	–	–	–	–	–	–	·	·	·
O=C1C2CCCN2C(c2ccc(Cl)c(Cl)c2)N1c1ccccn1 (stereo unspecified)	–	7.0	–	–	–	–	·	·	·	aDG conf=–
CC(NC(=O)N1CC1(C)C)c1ccccc1 (stereo unspecified)	·	–	–	–	–	–	·	·	·
C[C@@H]1CN([C@H](C)CO)C(=O)CCCn2nncc2CO[C@@H]1CN(C)C(=O)Oc1ccccc1	·	–	–	–	–	–	·	·	·
CC1C(c2ccccc2)OC(=O)N1C (stereo unspecified)	·	–	–	–	–	–	·	·	·
CC(C)(C)n1nnnc1C(c1cc2ccccc2o1)N1CCC2(CC1)C(=O)NCN2c1ccccc1 (stereo unspecified)	·	–	–	·	·	·	·	·	·
CCOCCCn1c(N)c(C(=O)Nc2sc3c(c2C(=O)OC)CCCC3)c2nc3ccccc3nc21	–	–	8.3	·	–	–	–	–	–
Cc1ccc(NC(=O)CN2C(=O)CN=C(c3ccccc3)c3cc(Cl)ccc32)cc1	–	–	59	–	–	–	81	–	53
CC12CC(=O)C3C(CCC4CC(=O)C=CC43C)C1CCC2=O (stereo unspecified)	·	–	–	–	–	–	·	·	·
O=C(NCC1=C(c2ccc3ccccc3c2)C[C@@H]2CC[C@H]1N2Cc1ccco1)c1nccs1	·	–	–	–	–	–	·	·	·

Assay outcomes from PubChem BioAssay.
